# Measurements from ChEMBL document CHEMBL1125728, “Dopamine autoreceptor agonists as potential antipsychotics. 2. (Aminoalkoxy)-4H-1-benzopyran-4-ones” (J Med Chem, 1991).
# Key:
# [1] = molecular target: Serotonin 2 (5-HT2) receptor (Rattus norvegicus, UniProt P30994+P08909+P14842); assay: Compound was tested for its inhibitory effect on the binding profile in 5-hydroxytryptamine 2 receptor using [3H]spiroperidol in rat brain.; format: tissue-based
# Method in brief: (§1)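 Rat brain receptor binding with the stated radioligands. IC50 obtained by nonlinear regression from four to five concentrations. [3H]flupenthixol and [3H]N-propylnorapomorphine values come from four independent determinations each, and the [3H]haloperidol value from two experiments. Remaining ligands were determined once.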
# [2] = molecular target: T1, Adrenergic receptor alpha-2 (Rattus norvegicus, UniProt P22086+P19328+P22909); assay: Compound was tested for its inhibitory effect on the binding profile in Alpha-2 adrenergic receptor using [3H]p-aminoclonidine in rat brain.; format: tissue-based; method in brief: as §1
# T1 sequence (P22086 whole entry): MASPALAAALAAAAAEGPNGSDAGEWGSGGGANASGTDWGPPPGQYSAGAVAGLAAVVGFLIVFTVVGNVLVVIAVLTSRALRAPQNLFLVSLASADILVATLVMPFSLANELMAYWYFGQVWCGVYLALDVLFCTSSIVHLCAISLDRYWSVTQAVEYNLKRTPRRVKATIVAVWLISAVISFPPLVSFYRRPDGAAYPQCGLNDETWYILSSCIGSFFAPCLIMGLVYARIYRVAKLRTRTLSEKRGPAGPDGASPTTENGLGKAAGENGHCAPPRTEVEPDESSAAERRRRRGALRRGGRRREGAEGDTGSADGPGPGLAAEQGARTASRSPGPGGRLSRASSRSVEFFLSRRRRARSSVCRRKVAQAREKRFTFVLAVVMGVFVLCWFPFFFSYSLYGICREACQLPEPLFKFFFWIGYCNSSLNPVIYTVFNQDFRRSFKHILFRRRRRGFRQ
# T1 sequence (P19328 whole entry): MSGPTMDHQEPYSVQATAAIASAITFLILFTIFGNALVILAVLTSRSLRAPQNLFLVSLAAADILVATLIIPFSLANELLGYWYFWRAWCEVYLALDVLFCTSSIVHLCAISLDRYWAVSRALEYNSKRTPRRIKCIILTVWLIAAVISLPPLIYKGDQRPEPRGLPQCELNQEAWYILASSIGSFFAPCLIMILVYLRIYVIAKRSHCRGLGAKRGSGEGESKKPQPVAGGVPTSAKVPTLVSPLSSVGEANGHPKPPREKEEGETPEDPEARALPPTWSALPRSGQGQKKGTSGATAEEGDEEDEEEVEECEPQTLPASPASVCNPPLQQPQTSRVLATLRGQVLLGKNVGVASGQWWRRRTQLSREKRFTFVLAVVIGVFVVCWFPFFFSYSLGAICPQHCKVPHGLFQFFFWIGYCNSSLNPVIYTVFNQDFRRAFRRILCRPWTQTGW
# T1 sequence (P22909 whole entry): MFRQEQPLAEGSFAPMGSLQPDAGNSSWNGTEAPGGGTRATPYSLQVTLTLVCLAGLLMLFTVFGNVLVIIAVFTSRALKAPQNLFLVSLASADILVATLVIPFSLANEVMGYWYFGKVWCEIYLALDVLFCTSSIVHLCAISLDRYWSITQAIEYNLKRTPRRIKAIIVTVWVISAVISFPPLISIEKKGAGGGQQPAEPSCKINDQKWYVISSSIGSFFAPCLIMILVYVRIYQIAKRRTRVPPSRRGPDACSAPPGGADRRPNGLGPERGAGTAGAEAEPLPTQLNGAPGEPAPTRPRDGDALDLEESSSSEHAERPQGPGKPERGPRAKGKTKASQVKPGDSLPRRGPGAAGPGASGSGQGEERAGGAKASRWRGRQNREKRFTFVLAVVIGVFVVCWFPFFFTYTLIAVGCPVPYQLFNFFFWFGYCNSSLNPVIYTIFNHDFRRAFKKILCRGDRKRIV
# [3] = molecular target: D(2) dopamine receptor (Rattus norvegicus, UniProt P61169); assay: Compound was tested for its inhibitory effect on the binding profile in Dopamine receptor D2 using [3H]haloperidol in rat brain.; format: tissue-based; method in brief: as §1
# [4] = test system: Mus musculus; assay: Inhibition of mouse intraperitoneally.; format: functional; conditions: ip
# Method in brief: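 Inhibition of exploratory locomotor activity, scored together with motor coordination (ataxia). ED50 generated from four to five doses, with 5–12 animals per dose.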
# [5] = test system: Rattus norvegicus; assay: Compound tested for its effect on reversal of 6-OHDA induced depression in rats after sc administration.; format: functional
# Method in brief: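 Rats lesioned at least 1 month earlier with 6-OHDA (20 μg icv) plus pargyline (50 mg/kg ip) and desipramine (25 mg/kg ip), giving about 90% brain DA depletion. Drug given sc, then locomotor activity recorded for 30 min from dosing. ED200 estimated from three or four doses, six rats per dose.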
# [6] = test system: Rattus norvegicus; assay: Effect on DOPA accumulation level at an intraperitoneal dose of 30 mg/kg in rat.; format: functional
# [7] = test system: Rattus norvegicus; assay: Compound tested for % inhibition of DA neuronal firing at an intraperitoneal dose of 2.5 mg/kg.; format: functional; conditions: ip
# [8] = test system: Rattus norvegicus; assay: Compound tested for % reversal of DOPA accumulation at an intraperitoneal dose of 30 mg/kg.; format: functional
# Method in brief: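 Rats dosed 1 h before sacrifice, with GBL (750 mg/kg ip) at 30 min and NSD 1015 (100 mg/kg ip) at 25 min before sacrifice. Striatal DOPA measured by HPLC with electrochemical detection. Value is percent reversal of the GBL-induced DOPA rise.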
# [9] = Compound tested for its liability for extrapyramidal side effects (EPS) in terms of no. of animals showing signs of EPS/no. of animals tested upon po administration at a dose of 80 mg/Kg; 0/3; format: functional
# [10] = test system: Rattus norvegicus; assay: Percentage of rats showing signs of stereotyped behavior at 30 mg/kg peroral dose and animals observed for 60 min postdose.; conditions: route oral
# Chain of D(2) dopamine receptor (P61169 whole entry): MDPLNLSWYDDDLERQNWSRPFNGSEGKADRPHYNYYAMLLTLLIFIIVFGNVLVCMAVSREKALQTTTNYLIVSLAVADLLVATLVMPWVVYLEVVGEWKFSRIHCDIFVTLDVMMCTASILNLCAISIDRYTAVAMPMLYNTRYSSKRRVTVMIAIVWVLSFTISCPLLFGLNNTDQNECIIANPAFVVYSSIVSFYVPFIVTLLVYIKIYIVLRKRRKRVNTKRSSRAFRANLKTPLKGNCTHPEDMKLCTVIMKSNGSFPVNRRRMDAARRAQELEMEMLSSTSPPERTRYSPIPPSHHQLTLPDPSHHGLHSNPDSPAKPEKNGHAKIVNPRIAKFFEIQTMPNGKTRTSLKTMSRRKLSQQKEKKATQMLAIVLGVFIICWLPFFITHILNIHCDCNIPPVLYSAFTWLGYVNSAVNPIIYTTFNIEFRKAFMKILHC
smiles,measurement,setting,value
O=c1ccoc2cc(OCCCN3CCN(c4ccccn4)CC3)ccc12,IC50,[1],1 µM
same,IC50,[2],2.6 µM
same,IC50,[3],1.08 µM
same,ED50,[4],1.3 mg/kg
same,ED200,[5],> 5 mg/kg
same,DOPA level,[6],0.28 µg/g
same,inhibition in vivo at 2.5 mg/kg,[7],93%
same,Reversal,[8],100%
same,EPS,[9],0
same,Animals,[10],0%
